# Hits are enriched below; roughly 2.9% of the tested compounds scored in any of these assays.
# TRPC4 agonist – activators of mouse TRPC4 channel, primary screen, Fluo4 calcium, HEK293 TRPC4beta/mu-opioid cells; Fluo4 calcium fluorescence; hits give high values; 0.49% of 310,000 active; Short transient receptor potential channel 4 (Mus musculus), Q9QUQ5; B-score at 10 µM;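 active means B-score above 5 SD of library B-scores, and initial fluorescence ratio not above library mean plus 5 SD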;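 further: positive B-score marks a calcium rise read as TRPC4 activation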
#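 Technique: kinetic Fluo4 calcium fluorescence; Test system: TRPC4beta and mu-opioid receptor HEK293 stable cells; Measure: B-scored integrated calcium fluorescence ratio; Benchmarks: low control buffer alone, high control maximal DAMGO; Schedule: 45 min room-temperature Fluo4 loading, 110 s read.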
# TRPC4 potent – positive allosteric modulators of TRPC4, primary screen, cell-based, mouse TRPC4beta, HEK293 mu-opioid, Fluo-4 calcium | Short transient receptor potential channel 4 (Mus musculus), Q9QUQ5 | DAMGO EC20, Fluo-4 Ca2+ flux; hits give high values | B-score at 10 µM | 0.42% of 310,000 active | AID 2227, 2009;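 active means B-score of calcium response area above 5 SD of library B-scores, with initial fluorescence ratio within 5 SD of library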;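 further: B-score of integrated fluorescence ratio over time as area under calcium response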
# TRPC6 activator – mouse TRPC6 channel activators, primary screen, cell-based, HEK293, membrane potential dye; Short transient receptor potential channel 6 (Mus musculus), Q61143; HEK293-TRPC6 membrane potential dye fluorescence; hits give high values; B-score at 10 µM; 0.13% of 310,000 active;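 active means B-score of the integrated fluorescence ratio above library mean plus 3 SD, and starting fluorescence ratio within library mean plus 5 SD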;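 further: higher score means more depolarization so channel activation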
# Kir21 block – inhibitors of mouse Kir2.1 inward-rectifier potassium channel; Inward rectifier potassium channel 2 (Mus musculus), P35561; AID 1672, 2009; B-score at 10 µM; 0.85% of 310,000 active; HEK293-Kir2.1, FluxOR thallium flux fluorescence; hits give low values;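 active means fluorescence ratio B-score at or below minus 3 SD of library scores, with starting-brightness B-score within 2 SD, cut at about -4.2 in these data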;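 further: channel flux triggered by added potassium and thallium sulfate stimulus; B-score of peak minus minimum fluorescence over baseline after thallium stimulus; more negative B-score means stronger Kir2.1 block with less thallium influx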
# TRPC4 inh – inhibitors of mouse TRPC4 channel, primary screen, Fluo4 calcium, HEK293 TRPC4beta/mu-opioid cells | Short transient receptor potential channel 4 (Mus musculus), Q9QUQ5 | B-score at 10 µM | DAMGO-evoked Fluo4 calcium flux; hits give low values | 0.39% of 300,000 active | AID 2247, 2010;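 active means B-score over 3 SD under the library average, no early fluorescence shift, positive overall ratio signal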
#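 Material: HEK293 cells with stable TRPC4beta plus mu-opioid receptor expression; probe or stimulus: DAMGO in two steps, submaximal then maximal; technique: Fluo4 calcium fluorescence by kinetic imaging, 5 s 1 Hz baseline; measure: integrated fluorescence ratio relative to baseline, converted to per-well B score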
# TRPC6 inhibitor – mouse TRPC6 channel inhibitors, primary screen, cell-based, HEK293, membrane potential dye; ACh-evoked depolarization; hits give low values; B-score at 10 µM; 1.1% of 310,000 active; AID 2553, 2010;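 active means B-score under library mean minus 3 SD, initial fluorescence not abnormally high, positive integrated signal ratio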;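 further: B-score derived from integrated fluorescence ratio over the kinetic read; more negative B-score means stronger inhibition of depolarization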
# TRPC4 spec 2 – second check of whether TRPC6 inhibitors also affect mouse TRPC4. shares compounds with TRPC6 inhibitor. HEK293 TRPC4/MOR, membrane potential dye fluorescence; channel activated by saturating DAMGO dose. inhibition, % at 10 µM. 42% of 920 active. AID 2776;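 active means compounds whose fluorescence signal differed from control wells by over 3 SD, either direction, in both duplicate plates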
# TRPC4 spec – mouse TRPC4 modulation by TRPC6 hits, confirmation, selectivity assay for TRPC6 inhibitor project, cell-based, HEK293 TRPC4/mu-opioid, membrane potential dye. membrane potential fluorescence. activity change, negative = inhibition, % at 10 µM. 61% of 920 active. shares compounds with TRPC6 inhibitor. AID 2777, 2010;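 active means rise or fall in signal beyond 3 SD of buffer-only wells in both replicate plates, either sign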;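 further: integrated kinetic ratio of fluorescence range over baseline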
# HEK293 MPD ctr 2-1 – nonspecific membrane potential effects, parental HEK293, confirmation, counter-screen for TRPC6 inhibitor project, cell-based, second counter screen; shares compounds with TRPC6 inhibitor; signal change vs control, % at 10 µM; 31% of 920 active; parental HEK293 membrane potential dye fluorescence; maximal acetylcholine challenge after compound addition;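 active means membrane potential signal moving either way by over 3 SD of the maximum-effect control, in both duplicate plates, meaning non-specific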
# HEK293 MPD ctr-1 – membrane potential modulation in parental HEK293, confirmation, counter-screen for TRPC6 inhibitor project, cell-based | parental HEK293 membrane potential dye fluorescence | shares compounds with TRPC6 inhibitor | membrane potential signal change, % at 10 µM | 60% of 920 active | AID 2780, 2010;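 active means membrane potential signal shifting up or down by more than 3 SD of buffer-only wells, on both duplicate plates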
# HEK293 MPD ctr-2 – parental HEK293 membrane potential modulation, confirmation, counter-screen for TRPC6 modulator project, cell-based. shares compounds with TRPC6 inhibitor. membrane potential dye fluorescence. membrane potential signal change, % at 10 µM. 51% of 2,400 active. AID 488924, 2010;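 active means membrane potential signal moves up or down beyond 5 SD from buffer-only wells, on both duplicate plates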
# HEK293 MPD ctr 2-2 – second counter-screen for TRPC6 modulators: effect in parental HEK293 cells; shares compounds with TRPC6 inhibitor; membrane potential dye fluorescence; after compound, maximal acetylcholine stimulation; inhibition, % at 10 µM; 14% of 2,400 active;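 active means membrane potential signal drops by more than 5 SD from the mean control signal, in both duplicate plates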;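 further: plate controls were acetylcholine ECmax control wells for no effect and buffer only wells for full effect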
# TRPC4 ctr mod – TRPC4 modulation by TRPC6 hit compounds, confirmation, selectivity assay for TRPC6 modulator project, cell-based, HEK293 TRPC4/mu-opioid, membrane potential dye, mouse | shares compounds with TRPC6 inhibitor | membrane potential fluorescence | percent change from control (negative = decrease, positive = increase), % at 10 µM | 69% of 2,400 active | AID 488927, 2010;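 active means membrane potential signal moved up or down beyond 5 SD of buffer control wells, in both duplicate plates, actives on both sides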;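 further: plate controls were assay buffer wells for no effect and DAMGO maximal-effect wells for full effect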
# TRPC4 ctr inh 2 – mouse TRPC4 off-target activity of TRPC6 modulators, second screen; AID 488928; HEK293 TRPC4/mu-opioid, membrane potential dye fluorescence; stimulated with maximal-effect DAMGO; shares compounds with TRPC6 inhibitor; 55% of 2,400 active; inhibition, % at 10 µM;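 active means drop in membrane potential signal beyond 5 SD of the control wells in both duplicate plates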;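 further: TRPC4 counter screen for TRPC6 hits run under conditions tuned for TRPC6 not TRPC4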
# TRPC6 inh conf – mouse TRPC6 channel inhibitors, confirmation, HEK293 cells, membrane potential dye, duplicate. shares compounds with TRPC6 inhibitor. ACh-evoked depolarization. inhibition, % at 10 µM. 43% of 3,300 active;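 active means fluorescence ratio falls more than 5 SD below the full-stimulation control mean, in both duplicate runs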;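 further: integrated fluorescence ratio of peak minus minimum over baseline after agonist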
# TRPC6 act confirm – mouse TRPC6 channel activators, confirmation, HEK293 cells, membrane potential dye, duplicate; shares compounds with TRPC6 inhibitor; activation, % at 10 µM; 11% of 2,800 active; HEK293-TRPC6 membrane potential dye fluorescence, FDSS;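 active means ratio signal rise beyond 5 SD above unstimulated control wells' mean, seen in both duplicate runs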;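 further: plate controls were buffer EC0 wells for no effect and acetylcholine ECmax response for full effect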
# The depositor's hits bear a star; i = inactive; . = no result shown.
SMILES,TRPC4 agonist,TRPC4 potent,TRPC6 activator,Kir21 block,TRPC4 inh,TRPC6 inhibitor,HEK293 MPD ctr-2,HEK293 MPD ctr 2-2,TRPC4 ctr mod,TRPC4 ctr inh 2,TRPC6 inh conf,TRPC6 act confirm,others
Nc1ccc(S(=O)(=O)N2CCc3ccccc32)cc1,i,i,i,-0.7,i,i,.,.,.,.,.,.,
Cc1oc(-c2ccc(Cl)cc2)nc1CN1CCC(C(=O)N2CCN(Cc3ccccc3)CC2)CC1,i,i,12*,0.16,i,i,226%*,i,40%*,68%*,i,129%*,
Cc1nnc(-c2ccccc2)c(=O)n1/N=C/c1c(O)ccc2ccccc12,i,i,i,0.57,i,-7.3*,.,.,.,.,80%*,.,TRPC4 spec 2=68%*;TRPC4 spec=23%*;HEK293 MPD ctr 2-1=-242%*;HEK293 MPD ctr-1=8.7%*
O=C(COc1ccccc1)Nc1c(C(=O)N2CCC(N3CCCCC3)CC2)oc2ccccc12,i,i,i,-0.43,i,i,.,.,.,.,.,.,
COC(=O)c1ccc(Oc2nc(C)cc(Oc3ccccc3)n2)cc1,i,i,i,0.54,i,-7.8*,.,.,.,.,i,i,TRPC4 spec 2=i;TRPC4 spec=1.0%*;HEK293 MPD ctr 2-1=i;HEK293 MPD ctr-1=1.6%*
CN(CC(=O)Nc1ccc(Cl)cc1)C(=O)CCc1ccccc1,i,i,i,-0.02,i,i,.,.,.,.,.,.,

# Compound activity from PubChem BioAssay.
